# Laboratory results as given in ChEMBL document CHEMBL1125107, “Cephalosporin 3'-quinolone esters with a dual mode of action” (J Med Chem, 1990).
# Columns and labels:
# Pseudomonas aeruginosa [1] = experiment: Evaluated for the minimum inhibitory concentration against Pseudomonas aeruginosa 18S/H (Class Id beta-lactamase overproducer); type: functional
# Method in brief: (§1)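 MIC by serial 2-fold dilution in Mueller-Hinton broth; results given as minimum inhibitory concentrations (nmol/mL).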
# Staphylococcus aureus [2] = experiment: Minimum inhibitory concentration against Staphylococcus aureus 95 (Methicillin-resistant, high-level beta-lactamase producer); type: functional
# Method in brief: (§2)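 Serial 2-fold broth dilution in Mueller-Hinton broth, run by standard methodology; read-out is the minimum inhibitory concentration (MIC).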
# Pseudomonas aeruginosa [3] = experiment: Minimum inhibitory concentration against Pseudomonas aeruginosa ATCC 27853; type: functional
# Method in brief: (§3)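 Broth MIC determination: serial 2-fold dilutions in Mueller-Hinton broth by standard methodology; the lowest concentration inhibiting growth is reported as the MIC, in nmol/mL.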
# Proteus vulgaris [4] = experiment: Minimum inhibitory concentration against Proteus vulgaris 1028 BC (Class Ic beta-lactamase overproducer); type: functional; method in brief: as §3
# Streptococcus pneumoniae [5] = experiment: Minimum inhibitory concentration against Streptococcus pneumoniae 6301; type: functional; method in brief: as §3
# Streptococcus pyogenes [6] = experiment: Minimum inhibitory concentration against Streptococcus pyogenes 4; type: functional; method in brief: as §3
# Proteus vulgaris [7] = experiment: Evaluated for the minimum inhibitory concentration against Proteus vulgaris 1028 BC (Class Ic beta-lactamase overproducer; type: functional; method in brief: as §1
# [8] = Evaluated for its stability in Mueller-Hinton broth at 37 degrees Celsius as determined by HPLC analysis; type: physicochemical
# Method in brief: (§4)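 Compound solutions incubated at 37 °C, sampled at intervals; remaining starting material quantified by HPLC on PRP-1 column, UV 286 nm, mobile phase 0.01 M tetradecyltrimethylammonium bromide in 60% 0.067 M pH 7.4 phosphate buffer/40% acetonitrile; half-life reported.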
# Escherichia coli [9] = experiment: Evaluated for in Vitro activity against Escherichia coli DC-O; type: functional; settings: read-out: MIC; method in brief: as §1
# Pseudomonas aeruginosa [10] = experiment: Evaluated for the minimum inhibitory concentration against Pseudomonas aeruginosa 18S/H ( Class Id beta-lactamase overproducer); type: functional; method in brief: as §1
# [11] = Evaluated for its stability in rat blood at 37 degrees Celsius as determined by HPLC analysis; type: ADME, organism-based; method in brief: as §4
# Micrococcus luteus = experiment: Evaluated for in Vitro activity against Micrococcus luteus PCI; type: functional; settings: read-out: MIC; method in brief: as §1
# Streptococcus pneumoniae [12] = experiment: Evaluated for in Vitro activity against Streptococcus pneumoniae 6301; type: functional; settings: read-out: MIC; method in brief: as §1
# [13] = Evaluated for its stability in rat serum at 37 degrees Celsius as determined by HPLC analysis; type: ADME, organism-based; method in brief: as §4
# Streptococcus pyogenes [14] = experiment: Evaluated for the in vivo activity in mice against streptococcus pyogenes 4; type: functional
# [15] = Evaluated for its stability in phosphate buffer, pH 7.4 at 37 degrees Celsius as determined by HPLC analysis; type: physicochemical; method in brief: as §4
# Escherichia coli [16] = experiment: Evaluated for the minimum inhibitory concentration against Escherichia coli UB 1005; type: functional; method in brief: as §1
# Escherichia coli [17] = experiment: Evaluated for the in vivo activity in mice against Escherichia coli 257; type: functional
# [18] = Evaluated for its stability in phosphate buffer, pH 6.5 at 37 degrees Celsius as determined by HPLC analysis; type: physicochemical; method in brief: as §4
# [19] = Evaluated for its stability in dog serum at 37 degrees Celsius as determined by HPLC analysis; type: ADME, organism-based, Canis lupus familiaris; method in brief: as §4
# [20] = Evaluated for its stability in monkey serum at 37 degrees Celsius as determined by HPLC analysis; type: ADME, cell-free; settings: simiiformes; method in brief: as §4
# [21] = Evaluated for its stability in human serum at 37 degrees Celsius as determined by HPLC analysis; type: ADME, organism-based; method in brief: as §4
# [22] = Evaluated for its stability in dog blood at 37 degrees Celsius as determined by HPLC analysis; type: ADME, organism-based, Canis lupus familiaris; method in brief: as §4
# Serratia marcescens = experiment: In vitro antibacterial activity was determined against Serratia marcescens 1071; type: functional; method in brief: as §3
# Citrobacter freundii = experiment: In vitro antibacterial activity was determined against Citrobacter freundii BS-16; type: functional; method in brief: as §1
# Pseudomonas aeruginosa [23] = experiment: In vitro antibacterial activity was determined against Pseudomonas aeruginosa 18S/H ( Class Id beta-lactamase overproducer); type: functional; method in brief: as §3
# Escherichia coli [24] = experiment: In vitro antibacterial activity was determined against Escherichia coli UB 1005; type: functional; method in brief: as §1
# Escherichia coli [25] = experiment: In vitro antibacterial activity was determined against Escherichia coli TEM-1 (TEM-1 (class IIIa) beta-lactamase producer); type: functional; method in brief: as §1
# Streptococcus pyogenes [26] = experiment: In vitro antibacterial activity was determined against Streptococcus pyogenes 4; type: functional; method in brief: as §3
# Proteus vulgaris [27] = experiment: In vitro antibacterial activity was determined against Proteus vulgaris 1028 BC ( Class Ic beta-lactamase overproducer; type: functional; method in brief: as §1
# Streptococcus pneumoniae [28] = experiment: In vitro antibacterial activity was determined against Streptococcus pneumoniae 6301; type: functional; method in brief: as §3
# Proteus mirabilis = experiment: In vitro antibacterial activity was determined against Proteus mirabilis 90; type: functional; method in brief: as §1
# Enterococcus faecalis = experiment: In vitro antibacterial activity was determined against Enterococcus faecalis ATCC 29212; type: functional; method in brief: as §1
# Staphylococcus aureus [29] = experiment: In vitro antibacterial activity was determined against Staphylococcus aureus 95 (Methicillin-resistant, high-level beta-lactamase producer); type: functional; method in brief: as §2
# Staphylococcus aureus [30] = experiment: In vitro antibacterial activity was determined against Staphylococcus aureus ATCC 29213 ( inducible, low level beta-lactamase producer); type: functional; method in brief: as §3
# Enterobacter cloacae [31] = experiment: In vitro antibacterial activity was determined against Enterobacter cloacae P99; type: functional; method in brief: as §1
# Staphylococcus aureus [32] = experiment: In vitro antibacterial activity was determined against Staphylococcus aureus 1059B ( inducible, high level beta-lactamase producer); type: functional; method in brief: as §3
# Pseudomonas aeruginosa [33] = experiment: In vitro antibacterial activity was determined against Pseudomonas aeruginosa ATCC 27853; type: functional; method in brief: as §3
# Proteus vulgaris [34] = experiment: Evaluated for the minimum inhibitory concentration against Proteus vulgaris 1028 BC; type: functional; method in brief: as §2
# Enterobacter cloacae [35] = experiment: Evaluated for the minimum inhibitory concentration against Enterobacter cloacae P99 ( Class Ia beta-lactamase overproducer); type: functional; method in brief: as §1
SMILES,MIC (Pseudomonas aeruginosa [1]) [µg/mL],MIC (Staphylococcus aureus [2]) [µg/mL],MIC (Pseudomonas aeruginosa [3]) [µg/mL],MIC (Proteus vulgaris [4]) [µg/mL],MIC (Streptococcus pneumoniae [5]) [µg/mL],MIC (Streptococcus pyogenes [6]) [µg/mL],MIC (Proteus vulgaris [7]) [µg/mL],MIC (Pseudomonas aeruginosa [10]) [µg/mL],also measured
CCn1cc(C(=O)OCC2=C(C(=O)O)N3C(=O)[C@@H](NC(=O)Cc4cccs4)C3SC2)c(=O)c2cc(F)c(N3CCN(C=O)CC3)cc21 (some centres undefined),16,4,> 128,4,0.063,–,–,–,–
O=C(O)c1cn(-c2ccc(F)cc2)c2cc3c(cc2c1=O)OCO3,0.5,1,–,–,64,> 128,0.5,–,–
CCn1cc(C(=O)OCC2=C(C(=O)O)N3C(=O)[C@@H](NC(=O)Cc4cccs4)C3SC2)c(=O)c2cc3c(cc21)OCO3 (some centres undefined),8,4,> 128,0.25,–,–,–,–,–
CO/N=C(/C(=O)N[C@@H]1C(=O)N2C(C(=O)O)=C(COC(=O)c3cn(CCF)c4c(F)c(N5CCN(C)CC5)c(F)cc4c3=O)CSC12)c1csc(N)n1 (some centres undefined),–,2,8,0.25,< 0.008,0.031,–,4,half-life [8]: 3.4 h; MIC (Escherichia coli [9]): 0.299 µM; half-life [11]: 5.8 h; MIC (Micrococcus luteus): 0.0746 µM; MIC (Streptococcus pneumoniae [12]): 0.0187 µM; half-life [13]: 4.5 h; ED50 (Streptococcus pyogenes [14]): 8.8 mg/kg; half-life [15]: 3 h; MIC (Escherichia coli [16]): 0.12 µg/mL; ED50 (Escherichia coli [17]): 1.8 mg/kg; half-life [18]: 6.9 h; half-life [19]: 3.9 h; half-life [20]: 5.7 h; half-life [21]: 6.3 h; half-life [22]: 3.4 h
CCn1cc(C(=O)OCC2=C(C(=O)O)N3C(=O)[C@@H](NC(=O)COc4ccccc4)C3SC2)c(=O)c2cc(F)c(-n3cccc3)cc21 (some centres undefined),128,0.5,> 128,16,2,2,–,–,–
CCn1cc(C(=O)OCC2=C(C(=O)O)N3C(=O)[C@@H](NC(=O)COc4ccccc4)C3SC2)c(=O)c2cc(F)c(N3CCCC3)cc21 (some centres undefined),32,0.5,> 128,–,< 0.008,–,32,–,–
CCn1cc(C(=O)OCC2=C(C(=O)O)N3C(=O)[C@@H](NC(=O)/C(=N/OC)c4csc(N)n4)C3SC2)c(=O)c2cc(F)c(N3CCN(C=O)CC3)cc21 (some centres undefined),32,8,> 128,8,–,–,–,–,–
CCn1cc(C(=O)O)c(=O)c2cc(F)c(N3CCCC3)cc21,–,0.063,> 128,–,> 128,–,1,128,–
CCn1cc(C(=O)OCC2=C(C(=O)O)N3C(=O)[C@@H](NC(=O)/C(=N/OC)c4csc(N)n4)C3SC2)c(=O)c2cc(F)c(N3CCSCC3)cc21 (some centres undefined),8,0.5,128,–,0.016,< 0.008,2,–,MIC (Escherichia coli [16]): 1 µg/mL
CC(=O)OCC1=C(C(=O)O)N2C(=O)[C@@H](NC(=O)COc3ccccc3)C2SC1 (some centres undefined),–,–,–,–,–,–,–,–,MIC (Serratia marcescens): > 128 µg/mL; MIC (Citrobacter freundii): > 128 µg/mL; MIC (Pseudomonas aeruginosa [23]): > 128 µg/mL; MIC (Escherichia coli [24]): 64 µg/mL; MIC (Escherichia coli [25]): > 128 µg/mL; MIC (Streptococcus pyogenes [26]): 0.063 µg/mL; MIC (Proteus vulgaris [27]): > 128 µg/mL; MIC (Streptococcus pneumoniae [28]): 0.25 µg/mL; MIC (Proteus mirabilis): 64 µg/mL; MIC (Enterococcus faecalis): 64 µg/mL; MIC (Staphylococcus aureus [29]): > 128 µg/mL; MIC (Staphylococcus aureus [30]): 0.5 µg/mL; MIC (Enterobacter cloacae [31]): > 128 µg/mL; MIC (Staphylococcus aureus [32]): 0.25 µg/mL; MIC (Pseudomonas aeruginosa [33]): > 128 µg/mL
O=C(COc1ccccc1)N[C@@H]1C(=O)N2C(C(=O)O)=C(COC(=O)c3cn(-c4ccc(F)cc4)c4cc5c(cc4c3=O)OCO5)CSC12 (some centres undefined),–,64,> 128,–,1,2,–,64,MIC (Proteus vulgaris [34]): 64 µg/mL
CCn1cc(C(=O)OCC2=C(C(=O)O)N3C(=O)[C@@H](NC(=O)COc4ccccc4)C3SC2)c(=O)c2cc(F)c(N3CCN(C=O)CC3)cc21 (some centres undefined),–,2,128,4,–,–,–,8,MIC (Enterobacter cloacae [35]): 2 µg/mL; MIC (Escherichia coli [16]): 128 µg/mL
